Laboratory results reported in PubChem BioAssay AID602266 (Broad Institute, 2012).
Records with an inconclusive call do not appear. Activity calls are given as the source filed them.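 How the source made its calls: active means compounds whose fitted half-maximal inhibition dose is at most double their top valid tested dose; inconclusive means flat curve with 30 to 70% inhibition, or poor fit; inactive means the rest.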

Tested on: NIH-3T3 HGL cells, heat shock, Hsp90aa mRNA qPCR
Test: lowered Hsp90aa transcript levels after heat shock – NIH-3T3 cells, RT-qPCR, cherry-pick, orthogonal assay for HSF1 inhibitor project, dose response (AID 602266)
Settings: not given
In short: (§1)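 material = NIH-3T3-derived HGL heat shock reporter cells | reagent = 42 °C heat shock, 90 min | incubation = 90 min compound pretreatment, then heat shock and 1 h recovery | signal = Two-step multiplex TaqMan RT-qPCR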

SMILES | AC50 [nM]
CC1=C(C(=O)OCc2ccc3c(c2)OCO3)C(c2ccc(F)cc2)NC(=O)N1 (stereo not given) | 1390

Tested on: not listed separately
Test: as above
Settings: NIH-3T3 HGL cells, heat shock, Hsp90aa mRNA qPCR; at 26 µM (top of the series)
In short: as §1

SMILES | activity change, negative = inhibition
CCS(=O)(=O)N1Cc2ccccc2CC1C(=O)Nc1nc2ccccc2s1 (stereo not given) | 33.2% (inactive)
Cc1nc(SCC(=O)Nc2nc3ccccc3s2)c(C#N)c(C)c1C | 7.25% (inactive)
COC(=O)c1ccccc1NC(=O)c1ccc(-c2ccc(Br)cc2)o1 | 4.07% (inactive)
CCC(=O)O[C@]1(C(=O)CCl)[C@@H](C)C[C@H]2[C@@H]3CCC4=CC(=O)C=C[C@]4(C)[C@@]3(F)[C@@H](O)C[C@@]21C | 30.2% (inactive)
Cc1cccc(-n2ncc3c(N(C)C4CCCCC4)ncnc32)c1 | 27% (inactive)
O=c1c2ccccc2sc2ccc(C#CC3(O)CCCCC3)cc12 | 49.4% (inactive)
CN(C(=O)OC(C)(C)C)c1ccc(-c2nc3ccccc3s2)cc1 | 46.6% (inactive)
N#CCCCC#Cc1ccc2c(c1)COc1c3ccccc3nn1-2 | 65.7% (inactive)
CCOc1ccc(OCc2cccc(C(=O)N/N=C/c3cccnc3)c2)cc1 | 37.3% (inactive)
C(=N\Nc1nc2ccccc2s1)/c1ccccn1 | 82.6% (inactive)
CC12CCC(=O)C=C1CCC1C2C(O)CC2(C)C1CCC2(O)C(=O)CO (stereo not given) | 4.01% (inactive)
Cc1c(-c2nc(-c3ccc(C(C)(C)C)cc3)no2)n(C)oc1=O | 18.8% (inactive)
Cc1ccc(/C=N/Nc2ccc(C(=O)O)cc2)s1 | 32.5% (inactive)
CC(C)Sc1nc(SCC(=O)NCc2ccco2)c2c3c(sc2n1)COC(C)(C)C3 | 52.6% (inactive)
C[C@@H]1C[C@H]2[C@@H]3CCC4=CC(=O)C=C[C@]4(C)[C@@]3(F)[C@@H](O)C[C@]2(C)[C@@]1(O)C(=O)CO | 6.93% (inactive)
CC(=O)[C@@]1(O)C(C)CC2C3C=C(C)C4=Cc5c(cnn5-c5ccccc5)C[C@]4(C)C3C(O)C[C@@]21C (stereo not given in full) | 97.3% (inactive)
O=C(Nc1ccc(F)cc1F)c1cc2nc3c(c(C(F)(F)F)n2n1)CCCC3 | 2.56% (inactive)
CC(=O)OCC(=O)[C@@]12OC(C)(C)O[C@@H]1CC1C3C[C@H](F)C4=CC(=O)C=CC4(C)[C@@]3(F)C(O)CC12C (stereo not given in full) | -1.11% (inactive)
CC(C)(C)c1ccc(/C=N/Nc2cccc(C(=O)O)c2)cc1 | 12.9% (inactive)
CC1CCN(c2ccc(-c3cccc(NC(=O)C(F)(F)F)c3)nn2)CC1 | 37.6% (inactive)
C[C@]12C=CC(=O)C=C1CC[C@@H]1[C@@H]2[C@@H](O)C[C@@]2(C)[C@H]1CC[C@]2(O)C(=O)CO | 4.41% (inactive)
O=[N+]([O-])c1nn(-c2ccc3c(c2)OCCO3)n(O)c1=Nc1ccccc1 | 29% (inactive)
O=C(CN1C(=O)c2ccccc2S1(=O)=O)c1ccc2c(c1)OCCCO2 | 13.4% (inactive)
CC1CCCN(c2ncnc3c2cnn3-c2ccc(Cl)cc2)C1 (stereo not given) | 28.9% (inactive)
